Results from ChEMBL document CHEMBL4834419 (J Med Chem, 2021).
≈ marks a conversion by molar mass, not a printed value.

How the values were obtained:
HepG2 [1] = assay: Cytotoxicity against human HepG2 cells assessed as reduction in cell viability incubated for 48 hrs by WST-1 assay; settings: HepG2, 48 h
[2] = target: T1, Retinoic acid receptor RXR-alpha (Homo sapiens) (UniProt P19793); assay: Agonist activity against human RXRalpha in human HEK293T cells co-expressing pFR/pRL-Luc assessed as receptor activation at 10 uM incubated for 14 to 16 hrs by hybrid reporter gene assay relative to bexarotene; format: cell-based; settings: filed as agonist, time 14-16 hrs
T1 sequence (whole entry): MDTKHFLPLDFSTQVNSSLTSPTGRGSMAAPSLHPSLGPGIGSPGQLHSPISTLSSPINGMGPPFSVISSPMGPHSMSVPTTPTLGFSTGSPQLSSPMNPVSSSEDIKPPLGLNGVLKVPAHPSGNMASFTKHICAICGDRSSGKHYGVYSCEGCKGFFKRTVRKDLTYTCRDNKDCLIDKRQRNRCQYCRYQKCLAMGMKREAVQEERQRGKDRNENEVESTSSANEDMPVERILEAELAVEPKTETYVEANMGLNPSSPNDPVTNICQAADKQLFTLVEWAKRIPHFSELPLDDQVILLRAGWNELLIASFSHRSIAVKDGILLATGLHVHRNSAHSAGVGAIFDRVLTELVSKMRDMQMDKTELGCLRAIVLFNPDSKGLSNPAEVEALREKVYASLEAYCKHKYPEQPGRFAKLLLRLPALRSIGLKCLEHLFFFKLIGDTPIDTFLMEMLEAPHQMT
In short: (§1)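 Gal4 hybrid reporter assay in HEK293T cells, seeded 24 h before transfection (Lipofectamine LTX, Opti-MEM) with pFR-Luc, pRL-SV40 and pFA-CMV plasmid carrying the hinge region and LBD of the human receptor. After 5 h, compound added in 0.1% DMSO, with 0.1% DMSO alone as untreated control. Dual-Glo luciferase read after 14−16 h; firefly/renilla normalized; duplicates, ≥2 independent experiments.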

[3] = target: T2, Retinoic acid receptor RXR-alpha (Homo sapiens, UniProt P19793); assay: Agonist activity at human RXRalpha transfected in human HEK293T cells co-expressing pFR/pRL-Luc incubated for 14 to 16 hrs by hybrid reporter gene assay; format: cell-based
T2 sequence (P19793 whole entry): T1 sequence (whole entry)

[4] = target: T3, Nuclear receptor subfamily 1 group I member 3 (Homo sapiens, UniProt Q14994); assay: Agonist activity against human CAR in human HEK293T cells co-expressing pFR/pRL-Luc assessed as receptor activation at 10 uM incubated for 14 to 16 hrs by hybrid reporter gene assay relative to bexarotene; format: cell-based; settings: time 14-16 hrs; in short: as §1
T3 sequence (Q14994 whole entry): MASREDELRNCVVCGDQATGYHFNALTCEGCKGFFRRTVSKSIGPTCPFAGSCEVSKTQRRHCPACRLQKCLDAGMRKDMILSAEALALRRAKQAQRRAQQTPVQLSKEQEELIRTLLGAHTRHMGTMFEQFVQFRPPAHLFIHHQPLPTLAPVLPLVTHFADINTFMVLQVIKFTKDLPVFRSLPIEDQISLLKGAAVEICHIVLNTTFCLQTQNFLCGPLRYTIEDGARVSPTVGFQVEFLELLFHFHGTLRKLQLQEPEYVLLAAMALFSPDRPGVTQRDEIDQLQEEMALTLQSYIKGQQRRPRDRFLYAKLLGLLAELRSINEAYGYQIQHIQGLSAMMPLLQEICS

[5] = target: T4, Oxysterols receptor LXR-alpha (Homo sapiens) (UniProt Q13133); assay: Agonist activity against human LXRalpha in human HEK293T cells co-expressing pFR/pRL-Luc assessed as receptor activation at 10 uM incubated for 14 to 16 hrs by hybrid reporter gene assay relative to bexarotene; format: cell-based; settings: filed as agonist, time 14-16 hrs; in short: as §1
T4 sequence (whole entry): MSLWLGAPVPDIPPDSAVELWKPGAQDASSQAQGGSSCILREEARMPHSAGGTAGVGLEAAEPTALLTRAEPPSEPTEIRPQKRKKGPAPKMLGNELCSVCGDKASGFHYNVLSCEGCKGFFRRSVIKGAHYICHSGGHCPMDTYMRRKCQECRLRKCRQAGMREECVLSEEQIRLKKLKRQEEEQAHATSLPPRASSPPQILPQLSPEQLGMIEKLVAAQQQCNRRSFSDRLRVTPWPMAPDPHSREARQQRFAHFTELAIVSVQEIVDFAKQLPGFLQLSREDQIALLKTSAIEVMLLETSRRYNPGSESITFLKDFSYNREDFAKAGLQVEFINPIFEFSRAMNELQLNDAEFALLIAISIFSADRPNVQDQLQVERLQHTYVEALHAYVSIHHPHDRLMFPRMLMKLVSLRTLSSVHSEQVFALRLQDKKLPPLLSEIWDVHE

[6] = Aqueous solubility of compound in pH 8 phosphate buffer incubated for 1 hr by HPLC analysis; format: physicochemical; settings: phosphate buffer, pH 8
In short: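 Solubility was measured with 3 mg compound in 2 mL 0.1 M phosphate buffer, pH 8, shaken 1 h at 37 °C. The mixture was pressed through a Uniprep filter and the dissolved compound in the filtrate quantified by HPLC against an external calibration; three independent experiments.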

[7] = target: T5, Retinoic acid receptor RXR-beta (Homo sapiens, UniProt P28702); assay: Agonist activity at human RXRbeta transfected in human HEK293T cells co-expressing pFR/pRL-Luc incubated for 14 to 16 hrs by hybrid reporter gene assay; format: cell-based
T5 sequence (P28702 whole entry): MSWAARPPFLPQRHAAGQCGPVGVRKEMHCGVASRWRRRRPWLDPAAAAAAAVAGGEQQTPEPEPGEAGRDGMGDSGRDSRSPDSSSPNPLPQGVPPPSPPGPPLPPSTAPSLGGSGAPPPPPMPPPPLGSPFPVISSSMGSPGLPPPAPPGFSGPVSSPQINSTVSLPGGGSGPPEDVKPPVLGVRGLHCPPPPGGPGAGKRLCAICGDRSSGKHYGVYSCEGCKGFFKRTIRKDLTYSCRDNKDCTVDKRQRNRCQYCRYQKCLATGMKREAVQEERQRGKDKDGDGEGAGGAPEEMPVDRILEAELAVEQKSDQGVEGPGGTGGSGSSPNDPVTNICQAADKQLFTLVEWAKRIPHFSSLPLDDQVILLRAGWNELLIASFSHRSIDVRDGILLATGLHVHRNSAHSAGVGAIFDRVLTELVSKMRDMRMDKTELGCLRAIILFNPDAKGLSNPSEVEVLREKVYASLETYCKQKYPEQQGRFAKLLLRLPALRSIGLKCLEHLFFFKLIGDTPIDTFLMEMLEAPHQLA

HepG2 [8] = assay: Cytotoxicity against human HepG2 cells assessed as reduction in cell viability up to 100 uM incubated for 48 hrs by WST-1 assay; format: cell-based; settings: hepg2, 48 h
In short: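 HepG2 cells were seeded at 3 × 10⁴/well and grown 24 h. Medium was then switched to DMEM with 1% FCS containing compound in 0.1% DMSO; 0.1% DMSO alone was the negative control. After 48 h, WST-1 was added and absorbance read at 450/620 nm after 45 min. Four experiments in duplicate.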

[9] = Plasma concentration in mouse at 10 mg/kg, po measure after 3 hrs; format: ADME, organism-based
In short: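 Mice, n = 3, received a single oral dose of 10 mg/kg in water with 1% hydroxypropyl methylcellulose/Tween 80 (99:1). Tail-vein blood was drawn at 30 and 60 min and tissue collected at 3 h. Compound was quantified by LC−MS and PK derived by noncompartmental analysis.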

Activity [2]: 21%
EC50 [3]: 250 nM
Activity [4]: 5%
Activity [5]: 1%
solubility at 1 h [6]: 21 µg/mL (≈ 56 µM)
EC50 [7]: 350 nM
concentration at 3 h [9]: 35000 ng/mL
Compound: O=C(O)CCCc1cc(-c2cc(Cl)cc(Cl)c2)n(-c2ccccc2)n1
IC50 (HepG2 [1]): > 100000 nM
Activity (HepG2 [8]): Non-Toxic
